Results taken from ChEMBL document CHEMBL3526060, “Impact of hydrolysis-mediated clearance on the pharmacokinetics of novel anaplastic lymphoma kinase inhibitors” (Drug Metab Dispos, 2013).

Key:
Plasma [1] = assay: Drug metabolism in CD-1 mouse plasma assessed as maximum intrinsic clearance for hydrolysis metabolite formation by LC-MS/MS analysis; assay type: ADME, cell-free
In short: (§1)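 Mouse plasma depletion kinetics at 37 °C, substrate range 0.0023–5 µM, up to 3 h; samples quenched into acetonitrile/tolbutamide, LC-MS/MS. CLint per concentration from t1/2; apparent Vmax and Km fitted by nonlinear regression to Michaelis-Menten, formation rate simulated from fit; mean of two replicates.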

[2] = Plasma clearance in CD-1 mouse at 2 mg/kg, iv administered as single bolus dose by LC-MS/MS analysis; assay type: ADME, organism-based; set-up: dose 2 mg/kg, route intravenous
In short: (§2)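 Single 2 mg/kg IV bolus via lateral tail vein to male CD-1 mice. Mice euthanized at 0.083–24 h, 3 per time point (27 animals); cardiac-puncture blood into heparin on ice, plasma spun at 4 °C and immediately extracted with acetonitrile/0.1% formic acid plus IS, LC-MS/MS. Noncompartmental CL = Dose/AUC0–inf, t1/2 = 0.693/k, Vss from AUMC/AUC, MRT = Vss/CL.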

[3] = Ratio of drug level in blood to plasma in CD-1 mouse at 1 uM treated 20 mins after amide hydrolysis inhibitor DFP challenge measured after 1 hr by LC-MS/MS analysis; assay type: ADME; details: whole blood
In short: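 Fresh whole blood pre-incubated 20 min with 100 µM DFP, warmed to 37 °C, spiked to 1 µM, incubated 1 h, then plasma separated; reference plasma spiked at 1 µM. Extracted with 6 volumes acetonitrile/IS, LC-MS/MS; ratio = reference plasma peak area / treated plasma peak area.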

[4] = Drug metabolism in CD-1 mouse NADPH-fortified liver microsomes assessed as hydrolysis metabolite formation rate by LC-MS/MS analysis; assay type: ADME; details: for Km: read-out: Km(app)
In short: (§3)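 Mouse liver microsomes 0.25 mg/mL in 0.1 M phosphate pH 7.4, with or without 1 mM NADPH, substrate 0.0023–5 µM; sampling to 40 min into acetonitrile/IS, LC-MS/MS depletion. Hydrolysis Vmax/Km solved from no-NADPH incubations, then NADPH-dependent constants; metabolite formation rate simulated from fitted constants; duplicates.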

[5] = In vitro half life in CD-1 mouse plasma at 0.83 uM by LC-MS/MS analysis; assay type: ADME, cell-free
In short: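 Screening stability: compound at 0.83 µM in mouse plasma at 37 °C, up to 3 h; timed aliquots quenched into acetonitrile with tolbutamide IS, centrifuged, LC-MS/MS; half-life from depletion, CLint = (0.693/t1/2)/plasma concentration.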

[6] = Half life in CD-1 mouse at 2 mg/kg, iv administered as single bolus dose by LC-MS/MS analysis; assay type: ADME, organism-based; set-up: dose 2 mg/kg, route intravenous; details: in vivo; in short: as §2
Plasma [7] = assay: Drug metabolism in CD-1 mouse plasma assessed as hydrolysis metabolite formation rate by LC-MS/MS analysis; assay type: ADME, cell-free; details: for Km: read-out: Km(app); in short: as §1
[8] = Mean residence time in CD-1 mouse at 2 mg/kg, iv administered as single bolus dose by LC-MS/MS analysis; assay type: ADME, organism-based; set-up: dose 2 mg/kg, route intravenous; details: in vivo; in short: as §2
[9] = Volume of distribution at steady state in CD-1 mouse at 2 mg/kg, iv administered as single bolus dose by LC-MS/MS analysis; assay type: ADME, organism-based; set-up: dose 2 mg/kg, route intravenous; details: in vivo, read-out: Vdss; in short: as §2
[10] = Fraction unbound in CD-1 mouse liver microsomes after 7 hrs by equilibrium dialysis method; assay type: ADME
In short: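 Equilibrium dialysis of 0.25 mg/mL mouse liver microsomes in phosphate buffer against PBS, 7 h at 37 °C, 5% CO2, test compound 0.1, 0.5 or 2 µM, triplicate; LC-MS/MS; fraction unbound = buffer/microsome concentration.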

[11] = Drug metabolism in CD-1 mouse liver microsomes assessed as hydrolysis metabolite formation rate by LC-MS/MS analysis; assay type: ADME; details: for Km: read-out: Km(app); in short: as §3
[12] = Fraction unbound in CD-1 mouse plasma after 7 hrs by equilibrium dialysis method; assay type: ADME, cell-free
In short: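 Mouse plasma pre-treated 20 min with 100 µM DFP to block hydrolysis, spiked at 0.1, 0.5 or 2 µM, equilibrium dialysis against PBS for 7 h at 37 °C, 5% CO2, triplicate; matrix-matched samples extracted with acetonitrile/IS, LC-MS/MS; fu = buffer/plasma concentration.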

[13] = AUC (0 to infinity) in CD-1 mouse at 2 mg/kg, iv administered as single bolus dose by LC-MS/MS analysis; assay type: ADME, organism-based; set-up: time infinity, dose 2 mg/kg, route intravenous; details: plasma; in short: as §2

Row | CL (Plasma [1]) [uL/min.ml] | clearance [2] [mL/min/kg] | blood plasma ratio at 1 h, 1 µM [3] | Vmax(app) [4] [pmol/min/mg] | Km [4] [µM] | half-life at 0.83 µM [5] [h] | half-life [6] [h] | Vmax(app) (Plasma [7]) [pmol/min/mL] | Km (Plasma [7]) [µM] | MRT [8] [h] | Vd [9] [L/kg] | fraction unbound at 7 h [10] | Vmax(app) [11] [pmol/min/mg] | Km [11] [µM] | fraction unbound at 7 h [12] | AUC(0-inf) [13] [µM·h] | Compound
1 | 10.7 | 58.5 | 0.9 | 143 | 0.936 | 2.9 | 1.01 | 3.81 | 0.357 | 1.28 | 4.49 | 0.53 | 5.12 | 0.0292 | 0.046 | 0.957 | CC(C)NC(=O)[C@H]1CC[C@@H](n2/c(=N/C(=O)c3cc(F)cc(F)c3)[nH]c3ccc(CN4CCC(C(C)(C)O)CC4)cc32)CC1
2 | 1.68 | 44.3 | 0.9 | 194 | 1.95 | 8.5 | 2.2 | 1.14 | 0.68 | 2.92 | 7.78 | 0.22 | 5.38 | 0.261 | 0.012 | 1.2 | CC(C)NC(=O)[C@H]1CC[C@@H](n2/c(=N/C(=O)c3cccc(C(F)(F)F)c3)[nH]c3ccc(CN4CCC(C(C)(C)O)CC4)cc32)CC1
